The values below come from ChEMBL document CHEMBL1149183, “Novel benzo[1,4]diazepin-2-one derivatives as endothelin receptor antagonists” (J Med Chem, 2004).

The target of data set [1] is Cytochrome P450 3A4 (Homo sapiens, UniProt P08684). Nature of the data set: Inhibition of human cytochrome P450 3A4. In kind it is ADME. In short, it runs like this: (§1)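 Human liver microsomes with isoform marker reactions near substrate Km: diclofenac 4'-hydroxylation (2C9), dextromethorphan […] (2D6), midazolam 1'-hydroxylation (3A4); metabolite formation by LC-MS/MS; IC50 reported.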
Cytochrome P450 3A4, sequence (P08684 whole entry, canonical isoform): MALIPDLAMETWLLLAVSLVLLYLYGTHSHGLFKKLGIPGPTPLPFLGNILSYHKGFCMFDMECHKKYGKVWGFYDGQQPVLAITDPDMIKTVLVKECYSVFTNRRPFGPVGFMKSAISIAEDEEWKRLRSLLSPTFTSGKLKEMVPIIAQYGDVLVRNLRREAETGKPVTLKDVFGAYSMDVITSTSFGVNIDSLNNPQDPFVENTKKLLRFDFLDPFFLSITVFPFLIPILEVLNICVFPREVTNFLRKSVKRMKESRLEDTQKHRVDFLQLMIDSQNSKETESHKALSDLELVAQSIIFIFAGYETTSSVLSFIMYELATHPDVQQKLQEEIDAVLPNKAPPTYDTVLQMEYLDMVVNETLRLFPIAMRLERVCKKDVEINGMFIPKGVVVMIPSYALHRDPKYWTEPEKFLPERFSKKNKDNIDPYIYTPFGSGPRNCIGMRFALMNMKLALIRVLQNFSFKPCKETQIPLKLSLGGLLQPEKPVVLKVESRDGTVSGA

Data set [2] addresses Cytochrome P450 2C9 (Homo sapiens, UniProt P11712). Nature of the data set: Inhibition of human cytochrome P450 2C9. In kind it is ADME. In short, it runs like this: as §1
Data set [3] in a line: Log D value was evaluated. The data set is classed as physicochemical. Particulars: octanol/water, pH 7.4; read-out: Log D7.4. Summed up: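 Shake-flask partition, n-octanol versus aqueous phase buffered to pH 7.4 (67 mM KH2PO4/67 mM Na2HPO4), volume ratio 1:9; both phases assayed by HPLC.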
Data set [4] concerns Rattus norvegicus. The experiment in a line: In vivo area between curve (ABC) as calculated from the blood pressure recordings before and after administration of 30 mg/kg to hypertensive Dahl salt sensitive rats; number of rats=15. In kind it is functional. In short, it runs like this: (§2)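 Single oral dose of 30 mg/kg suspended in 10% arabic gum to hypertensive Dahl salt-sensitive rats carrying telemetry for arterial pressure and heart rate; area between pre- and post-treatment pressure curves calculated; fall in mean arterial pressure and duration of action also taken from recordings.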

The species entered for data set [5] is Rattus norvegicus. The experiment in a line: Duration of action of compound for reducing the blood pressure of rats was determined. In kind it is functional. Summed up:
as §2

Data set [6] concerns the target T1, Endothelin receptor (Rattus norvegicus, UniProt P26684+P21451).
T1 sequence (P26684 whole entry): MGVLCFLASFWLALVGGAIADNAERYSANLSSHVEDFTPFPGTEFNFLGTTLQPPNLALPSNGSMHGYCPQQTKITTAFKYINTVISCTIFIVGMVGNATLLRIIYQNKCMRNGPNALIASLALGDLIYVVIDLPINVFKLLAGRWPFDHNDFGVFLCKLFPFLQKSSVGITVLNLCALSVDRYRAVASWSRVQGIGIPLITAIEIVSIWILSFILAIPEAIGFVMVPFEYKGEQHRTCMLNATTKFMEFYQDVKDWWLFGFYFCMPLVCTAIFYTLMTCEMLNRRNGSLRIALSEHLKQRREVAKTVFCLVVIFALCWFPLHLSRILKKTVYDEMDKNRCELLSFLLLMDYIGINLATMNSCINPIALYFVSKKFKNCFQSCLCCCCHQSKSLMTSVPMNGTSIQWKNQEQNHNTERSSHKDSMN
T1 sequence (P21451 whole entry): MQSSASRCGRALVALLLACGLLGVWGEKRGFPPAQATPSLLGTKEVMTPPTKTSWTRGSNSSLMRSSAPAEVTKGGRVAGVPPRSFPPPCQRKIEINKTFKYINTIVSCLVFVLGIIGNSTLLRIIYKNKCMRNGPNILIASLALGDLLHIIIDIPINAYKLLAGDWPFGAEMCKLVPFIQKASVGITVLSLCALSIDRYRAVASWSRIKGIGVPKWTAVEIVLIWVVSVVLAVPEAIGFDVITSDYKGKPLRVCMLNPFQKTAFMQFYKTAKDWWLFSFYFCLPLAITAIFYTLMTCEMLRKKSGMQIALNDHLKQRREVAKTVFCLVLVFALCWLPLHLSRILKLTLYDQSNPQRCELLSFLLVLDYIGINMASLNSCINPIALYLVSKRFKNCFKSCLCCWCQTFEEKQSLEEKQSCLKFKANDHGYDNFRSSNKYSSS
Nature of the data set: Inhibitory potency at native endothelin A and B receptors by inhibiting sarafotoxin Sf6 contractions of rat tracheal rings. In kind it is functional.

Data set [7] deals with Cytochrome P450 2D6 (Homo sapiens, UniProt P10635). The experiment in a line: Inhibition of human cytochrome P450 2D6. The data set is classed as ADME. In short, it runs like this:
as §1

Data set [8] addresses T2, Endothelin-1 receptor (Homo sapiens, UniProt P25101).
T2 sequence (P25101 whole entry): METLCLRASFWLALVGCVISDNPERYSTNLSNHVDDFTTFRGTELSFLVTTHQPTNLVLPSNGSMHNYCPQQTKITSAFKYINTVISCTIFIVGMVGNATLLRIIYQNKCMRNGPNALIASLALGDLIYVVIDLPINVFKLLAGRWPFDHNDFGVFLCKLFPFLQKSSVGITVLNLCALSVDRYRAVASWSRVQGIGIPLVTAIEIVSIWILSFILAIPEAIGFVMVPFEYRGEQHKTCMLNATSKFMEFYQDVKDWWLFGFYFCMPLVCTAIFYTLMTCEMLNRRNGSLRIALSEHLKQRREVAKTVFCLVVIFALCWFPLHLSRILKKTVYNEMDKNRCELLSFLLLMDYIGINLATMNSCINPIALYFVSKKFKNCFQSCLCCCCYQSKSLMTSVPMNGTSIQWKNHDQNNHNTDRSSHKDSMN
Nature of the data set: Antagonist activity towards human recombinant Endothelin A receptor expressed in chinese hamster ovary (CHO) cells determined using [125I]ET1 as radioligand. In kind it is functional, cell-based.

The species named for data set [9] is Rattus norvegicus. Nature of the data set: Maximum effect on reduction of mean arterial blood pressure was determined in rats. In kind it is functional. Summed up:
as §2

Data set [10] addresses T3, Endothelin receptor type B (Homo sapiens, UniProt P24530).
T3 sequence (P24530 whole entry): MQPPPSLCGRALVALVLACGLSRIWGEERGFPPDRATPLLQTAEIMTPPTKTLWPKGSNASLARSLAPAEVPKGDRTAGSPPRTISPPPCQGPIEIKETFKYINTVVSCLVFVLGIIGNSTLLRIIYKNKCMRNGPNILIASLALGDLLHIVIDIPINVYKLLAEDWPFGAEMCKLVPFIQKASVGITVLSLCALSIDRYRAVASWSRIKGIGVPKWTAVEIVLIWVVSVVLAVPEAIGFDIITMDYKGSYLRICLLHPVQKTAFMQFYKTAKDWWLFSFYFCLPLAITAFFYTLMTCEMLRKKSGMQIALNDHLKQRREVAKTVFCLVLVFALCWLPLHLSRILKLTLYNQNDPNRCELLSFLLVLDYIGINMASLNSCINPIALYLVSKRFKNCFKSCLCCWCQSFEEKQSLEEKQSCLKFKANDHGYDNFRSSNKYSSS
Nature of the data set: Antagonist activity towards human recombinant Endothelin B receptor expressed in chinese hamster ovary (CHO) cells determined using [125I]ET1 as radioligand. In kind it is functional, cell-based.

Data set [11] concerns the target T1, Endothelin receptor. Nature of the data set: Inhibitory potency at native endothelin A and endothelin B receptors by inhibiting endothelin-1 contractions of rat aortic rings. The data set is classed as functional.
The test system of data set [12] is Rattus norvegicus. Nature of the data set: In vivo area between curve (ABC) as calculated from the blood pressure recordings before and after administration of 30 mg/kg to hypertensive Dahl salt sensitive rats; number of rats=10. In kind it is functional. In short, it runs like this:
as §2

Data set [13] concerns Rattus norvegicus. Nature of the data set: In vivo area between curve (ABC) as calculated from the blood pressure recordings before and after administration of 30 mg/kg to hypertensive Dahl salt sensitive rats; number of rats=6. The data set is classed as functional. In short, it runs like this: as §2
In data set [14] the test system is Rattus norvegicus. Nature of the data set: In vivo area between curve (ABC) as calculated from the blood pressure recordings before and after administration of 30 mg/kg to hypertensive Dahl salt sensitive rats; number of rats=14. In kind it is functional. Summed up: as §2

Where only a bound is given, the exact number is not on record here.

Cytochrome P450 2C9, sequence (P11712 whole entry): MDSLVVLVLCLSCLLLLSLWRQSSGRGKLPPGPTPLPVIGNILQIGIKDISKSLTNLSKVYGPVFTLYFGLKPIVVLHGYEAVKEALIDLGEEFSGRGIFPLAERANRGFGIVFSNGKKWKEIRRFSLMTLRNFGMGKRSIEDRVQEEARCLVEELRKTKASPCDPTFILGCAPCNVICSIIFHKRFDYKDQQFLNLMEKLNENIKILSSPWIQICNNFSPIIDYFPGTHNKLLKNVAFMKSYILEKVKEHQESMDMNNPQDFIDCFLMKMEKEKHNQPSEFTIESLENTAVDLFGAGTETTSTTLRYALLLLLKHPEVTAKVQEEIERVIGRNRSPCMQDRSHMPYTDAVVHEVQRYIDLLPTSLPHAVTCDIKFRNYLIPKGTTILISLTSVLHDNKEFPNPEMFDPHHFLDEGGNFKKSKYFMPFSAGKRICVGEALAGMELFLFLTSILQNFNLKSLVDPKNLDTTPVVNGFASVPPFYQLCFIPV
Cytochrome P450 2D6, sequence (P10635 whole entry): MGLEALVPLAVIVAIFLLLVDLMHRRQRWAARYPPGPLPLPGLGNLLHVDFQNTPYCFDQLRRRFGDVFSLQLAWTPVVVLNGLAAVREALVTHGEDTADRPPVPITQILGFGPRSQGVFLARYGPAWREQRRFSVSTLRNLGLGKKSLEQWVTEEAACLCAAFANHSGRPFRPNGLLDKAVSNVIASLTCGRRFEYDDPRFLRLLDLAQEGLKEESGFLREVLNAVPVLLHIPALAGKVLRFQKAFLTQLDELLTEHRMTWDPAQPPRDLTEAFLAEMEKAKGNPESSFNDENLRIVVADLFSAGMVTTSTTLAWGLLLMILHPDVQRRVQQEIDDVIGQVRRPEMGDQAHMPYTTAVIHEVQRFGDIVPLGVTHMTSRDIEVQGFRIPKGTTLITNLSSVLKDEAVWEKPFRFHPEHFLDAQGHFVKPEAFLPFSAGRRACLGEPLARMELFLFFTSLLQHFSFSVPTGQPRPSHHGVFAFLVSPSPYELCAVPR

For `Cc1cc(C)nc(O[C@H](C(=O)O)[C@@]2(c3cccc(-c4ccccc4)c3)NCC(=O)N(Cc3c(F)cc(F)cc3F)c3ccccc32)n1` (racemic), the concentration for half-maximal inhibition (IC50) in data set [1] was 7 µM; in data set [2] it was 28 µM; in [7], over 50 µM; in [8], 0.0079 µM; in [10] it was 0.0898 µM. For the same molecule, the logD in data set [3] came out at 1.8. Also, in data set [4], the ABC was 250 mmHg·h. Moreover, the Duration of action in data set [5] was 24 h. The pA2 is 7.07 in data set [6] and 9.03 in data set [11]. In data set [9], this molecule gave a Max effect of -12 mmHg.

Consider `Cc1cc(C)nc(O[C@H](C(=O)O)[C@@]2(c3ccccc3)NCC(=O)N(Cc3c(F)cc(F)cc3F)c3ccccc32)n1` (racemic), for which the half-inhibitory concentration (IC50) in data set [1] was 41 µM; in [2], over 50 µM; in [7], over 50 µM; in data set [8], 0.0025 µM; in data set [10], 0.0836 µM. In addition, in data set [12], the ABC is 674 mmHg·h. The logD in [3] came to 0.4. The molecule also displayed a Duration of action in [5] of 54 h. The pA2 in data set [6] amounted to 6.18; in data set [11], 8.18. Further, the Max effect in data set [9] is recorded as -21 mmHg.

Turning to `CCCCc1cccc([C@]2([C@H](Oc3nc(C)cc(C)n3)C(=O)O)NCC(=O)N(Cc3c(F)cc(F)cc3F)c3ccccc32)c1` (racemic), the IC50 in [1] was 5 µM; in data set [2] it was 15 µM; in data set [7], over 50 µM; in data set [8], 0.0139 µM; in data set [10], 0.0332 µM. In data set [13], the ABC is 214 mmHg·h. Further, the logD in [3] came out at 2.3. In data set [5], the Duration of action came out at 18 h. Also, the pA2 in data set [6] amounted to 7.72; in data set [11], 8.36. Besides, the Max effect in [9] is given as -13 mmHg.

On to `Cc1cc(C)cc(O[C@H](C(=O)O)[C@@]2(c3ccccc3)NCC(=O)N(Cc3c(F)cc(F)cc3F)c3ccccc32)c1` (racemic), for which the IC50 was 14 µM in data set [1]; 15 µM in data set [2]; over 50 µM in data set [7]; 0.0172 µM in data set [8]; 0.565 µM in [10]. Also, in [3], the logD was 2.1. Also, the Duration of action in data set [5] was 32 h. Moreover, the results for the pA2 in [6] and in [11] were 7.02 and 8.27, respectively. Further, in [14], the ABC was 483 mmHg·h. Besides, in data set [9], the Max effect is -28 mmHg.

By IC50 is commonly meant the concentration that inhibits the measured activity by half. As usually defined, the pA2 is a measure of antagonist potency on a negative log scale. Higher therefore signals a more potent antagonist.
